Screening data deposited in PubChem by several laboratories.
Only some compounds are listed: those with a hit (about 3.2% of all), similar ones and a draw of the others.
UBC13 polyUb – UBC13 polyubiquitin chain formation inhibitors, primary screen, biochemical, TR-FRET, uHTS; Ubiquitin-conjugating enzyme E2 N (Homo sapiens), P61088; inhibition, % at 20 µM; hit rate 0.47% among 330,000; in the data active = inhibition above about 45%, passing the limit was not always enough
Apaf1 inhib – inhibitors of human Apaf-1 apoptosome, primary screen, biochemical, DEVD-Rh110 fluorescence, uHTS; AID 489030, 2010; inhibition, % at 20 µM; reconstituted apoptosome caspase-3 activity; hit rate 0.71% among 330,000; active = inhibition of at least 40% at 20 µM;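 note: plate controls were DMSO wells for no effect and DEVD-CHO caspase inhibitor wells for full effect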
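Material: reconstituted apoptosome with Apaf-1, cytochrome c, caspase-9, procaspase-3, dATP. Technique: Rh110 fluorescence intensity. Buffer or medium: pH 7.5 Hepes buffer with CHAPS, BSA, DTT. Times: 30 min plus 50 min, RT.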
MEKK2 WT-MEK5 – modulators of MEK5 binding to wildtype MEKK2, primary screen, biochemical, multiplex bead flow cytometry, Alexa488-MEK5. Alexa488-MEK5 binding to MEKK2 WT; actives lie on both sides. hit rate 1.1% among 290,000. Mitogen-activated protein kinase kinase kinase 2 (Homo sapiens), Q9Y2U5. binding response (% of control), % at 10 µM; in the data active = binding response below about 67% or above about 130%
Pemphigus Ab inh – inhibitors of pemphigus antibody binding to DSG3, primary screen, biochemical, bead-based, flow cytometry, scFv-GFP; DSG3-coupled beads, scFv-anti-DSG3-GFP binding; hits give low values; binding (percent of control), % at 10 µM; hit rate 0.48% among 310,000;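 active = binding more than 3 SD below its plate's average and above zero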;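 note: hits lower antibody fragment binding to DSG3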
MEKK2mut PB1 HTS – MEK5 binding signal on mutant MEKK2 PB1, primary screen, biochemical, multiplex bead flow cytometry, Alexa488-MEK5; hit rate 0.35% among 290,000; AID 1530, 2009; Alexa488-MEK5 binding to MEKK2 mutant; percent response, % at 10 µM; in the data active = percent response above about 24%, passing the limit was not always enough
MEKK3 PB1 HTS – modulators of MEKK3-MEK5 PB1 binding, primary screen, biochemical, wildtype MEKK3, multiplex bead flow cytometry, Alexa488-MEK5 | binding response (% of control), % at 10 µM | bead-based flow cytometry, Alexa488-MEK5 binding to MEKK3; actives lie on both sides; 0 = blocked by unlabeled MEK5, 100 = vehicle | hit rate 1.4% among 290,000 | Mitogen-activated protein kinase kinase kinase 3 (Homo sapiens), Q99759 | AID 1529, 2009;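 active = binding response more than 3 SD above or below the average of its plate-row segment, actives on both sides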;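 note: Alexa488 bead fluorescence after subtracting the streptavidin-only scavenger bead signal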
Target sequence (Q99759 whole entry, looked up): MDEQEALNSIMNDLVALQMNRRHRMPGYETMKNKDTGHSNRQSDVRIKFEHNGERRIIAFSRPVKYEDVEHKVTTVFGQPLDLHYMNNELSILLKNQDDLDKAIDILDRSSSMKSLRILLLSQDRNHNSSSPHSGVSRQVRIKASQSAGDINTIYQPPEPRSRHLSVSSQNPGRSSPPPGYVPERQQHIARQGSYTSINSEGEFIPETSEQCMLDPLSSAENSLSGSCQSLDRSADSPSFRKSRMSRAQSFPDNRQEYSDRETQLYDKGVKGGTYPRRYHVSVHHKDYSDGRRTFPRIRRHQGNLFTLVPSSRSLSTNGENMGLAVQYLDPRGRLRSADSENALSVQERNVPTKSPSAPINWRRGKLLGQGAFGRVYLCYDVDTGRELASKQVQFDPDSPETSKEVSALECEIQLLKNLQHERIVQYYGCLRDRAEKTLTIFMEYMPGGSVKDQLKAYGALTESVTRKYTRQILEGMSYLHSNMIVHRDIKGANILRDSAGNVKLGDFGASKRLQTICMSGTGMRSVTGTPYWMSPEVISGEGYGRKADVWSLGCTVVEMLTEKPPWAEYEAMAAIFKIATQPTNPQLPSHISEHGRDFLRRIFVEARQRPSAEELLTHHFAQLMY
The depositor's hits bear a star; [ ] = dose if it differs, or a comment.

`COc1ccc(-c2noc(CCC(=O)N3CCN(c4ccc(C(F)(F)F)cc4)CC3)n2)cc1` gave Apaf1 inhib 17 and Pemphigus Ab inh 93.
CC(C)(C)c1ccc(NC(=O)c2ccc3c(c2)S(=O)(=O)c2ccccc2C3=O)cc1 was read as UBC13 polyUb -6, Apaf1 inhib -2, MEKK2 WT-MEK5 97, Pemphigus Ab inh 101, MEKK2mut PB1 HTS 1 and MEKK3 PB1 HTS 104.
For COc1ccc(NS(=O)(=O)c2cc(NC(=O)COc3ccc(OC)cc3)ccc2N2CCOCC2)cc1 the results were UBC13 polyUb 5, Apaf1 inhib 8 and Pemphigus Ab inh 103.
Screening Cc1noc(C)c1COc1ccc(C(=O)N2CCN(c3ccccc3O)CC2)cc1 returned UBC13 polyUb -2 and Apaf1 inhib 2.
For CC(=O)c1ccc(NC(=O)C(C)N2CCN(C/C=C/c3ccccc3)CC2)cc1 (stereo not drawn) the results were UBC13 polyUb 3, Apaf1 inhib 9, MEKK2 WT-MEK5 120, Pemphigus Ab inh 105, MEKK2mut PB1 HTS active and MEKK3 PB1 HTS 191*.
`Cc1ccc(C)n1Cc1ccc(C(=O)O)cc1` gave UBC13 polyUb 28, Apaf1 inhib -9, MEKK2 WT-MEK5 96, Pemphigus Ab inh 68*, MEKK2mut PB1 HTS -4 and MEKK3 PB1 HTS 97.
Cc1nn(CC(=O)NNC(=O)c2ccccc2F)c([N+](=O)[O-])c1Br was read as UBC13 polyUb 2, Apaf1 inhib -26, MEKK2 WT-MEK5 100, Pemphigus Ab inh 109, MEKK2mut PB1 HTS -2 and MEKK3 PB1 HTS 100.
For CNC[C@H]1Oc2ccc(NC(=O)Nc3ccc(OC)cc3)cc2C(=O)N([C@@H](C)CO)C[C@H]1C the results were UBC13 polyUb 48* and Apaf1 inhib 45*.
For COc1ccc(NC(=O)CN(C)C(=O)Cc2ccc3c(c2)CCC3)cc1 the results were UBC13 polyUb -11, Apaf1 inhib 0, MEKK2 WT-MEK5 109, Pemphigus Ab inh 104, MEKK2mut PB1 HTS 9 and MEKK3 PB1 HTS 104.
For COc1cccc(-c2ccc(NC(=O)C3CCCN(Cc4cnn(C)c4)C3)cc2)c1 (stereo not drawn) the results were UBC13 polyUb 7, Apaf1 inhib 20, MEKK2 WT-MEK5 132, MEKK2mut PB1 HTS 11 and MEKK3 PB1 HTS 100.
`Cc1cccc(NC(=O)CC2C(=O)NC3CCCCC3N2C(=O)c2ccccc2Cl)c1` (stereo not drawn) gave UBC13 polyUb 2, Apaf1 inhib -17, MEKK2 WT-MEK5 101, Pemphigus Ab inh 89*, MEKK2mut PB1 HTS 11 and MEKK3 PB1 HTS 104.
N#C/C(C(=O)c1ccccc1)=C1/SC=C(N)N1c1ccccc1 was read as MEKK2 WT-MEK5 4.0*[inhibitor], MEKK2mut PB1 HTS -30 and MEKK3 PB1 HTS 2.0*[inhibitor].
COc1ccc(-c2nn(-c3ccccc3)cc2/C=C2/SC(=S)N(Cc3ccco3)C2=O)c(C)c1 was read as UBC13 polyUb -10, Apaf1 inhib 5, MEKK2 WT-MEK5 95, Pemphigus Ab inh 87*, MEKK2mut PB1 HTS -3 and MEKK3 PB1 HTS 96.
Cc1ccc(C(=O)c2cc([N+](=O)[O-])ccc2N2CCOCC2)cc1 was read as MEKK2 WT-MEK5 102, MEKK2mut PB1 HTS 2 and MEKK3 PB1 HTS 105.
For Cc1nc(N)nc(-c2ccccc2O)n1 the results were UBC13 polyUb 8, Apaf1 inhib -7, MEKK2 WT-MEK5 108, Pemphigus Ab inh 103, MEKK2mut PB1 HTS 3 and MEKK3 PB1 HTS 103.
Screening COCCCNC(=O)c1c(N)n(-c2ccc(S(N)(=O)=O)cc2)c2nc3ccccc3nc12 returned UBC13 polyUb 7, Apaf1 inhib 19 and Pemphigus Ab inh 115.
Screening CC(C)(C)c1ccc(C(=O)c2c[nH]c(C(=O)NCCCN3CCOCC3)c2)cc1 returned UBC13 polyUb 4, Apaf1 inhib 5, MEKK2 WT-MEK5 123, Pemphigus Ab inh -3.8*, MEKK2mut PB1 HTS 16 and MEKK3 PB1 HTS 106.
For CC(=O)N1CCN(C(=O)CNC(=O)c2ccc(C)s2)CC1 the results were Pemphigus Ab inh 107.
For C=CCN1C(=O)/C(=C/C=C2/N(CC)c3ccc(S(=O)(=O)N(C)C)cc3N2CC)SC1=S the results were UBC13 polyUb -357, Apaf1 inhib 17, MEKK2 WT-MEK5 36*[inhibitor], Pemphigus Ab inh 112, MEKK2mut PB1 HTS -17 and MEKK3 PB1 HTS 65.
For CC(=O)c1ccc(NC(=S)Nc2cccc3cnccc23)cc1 the results were UBC13 polyUb -58, Apaf1 inhib 96*, MEKK2 WT-MEK5 101, Pemphigus Ab inh 93, MEKK2mut PB1 HTS -4 and MEKK3 PB1 HTS 105.
`C[C@H](CO)N1C[C@H](C)[C@@H](CN(C)Cc2ccccc2)OCc2cnnn2CCCC1=O` gave Pemphigus Ab inh 91*.
For CN(C)CCCNC(=O)/C(=C\c1ccc(-c2cccc([N+](=O)[O-])c2)o1)NC(=O)c1ccccc1 the results were UBC13 polyUb 29, Apaf1 inhib 13, MEKK2 WT-MEK5 101, Pemphigus Ab inh 87, MEKK2mut PB1 HTS 6 and MEKK3 PB1 HTS 109.
`Cc1nn(Cc2ccccc2)c(Cl)c1/C=C/C(=O)OCC(=O)N1CCCC1=O` gave UBC13 polyUb 0, Apaf1 inhib -3, MEKK2 WT-MEK5 103, Pemphigus Ab inh 112, MEKK2mut PB1 HTS -4 and MEKK3 PB1 HTS 107.
COc1ccc(S(=O)(=O)Nc2ccc(Cc3ccncc3)cc2)cc1OC was read as UBC13 polyUb 2, Apaf1 inhib 6, MEKK2 WT-MEK5 102, Pemphigus Ab inh 40*, MEKK2mut PB1 HTS 0 and MEKK3 PB1 HTS 102.
For O=C(CCNC(=O)c1ccccc1Cl)NCCCSc1ccccc1 the results were UBC13 polyUb 0 and Apaf1 inhib -5.
Screening O=C(Cn1nc(C(=O)O)c2ccccc2c1=O)Nc1ccc(Cl)c(S(=O)(=O)N2CCOCC2)c1 returned UBC13 polyUb 1, Apaf1 inhib 8 and Pemphigus Ab inh 69*.
